“And” between values parts separate entries of the source, which are not always exact repeats. Equal values may be shown once.
Tests used:
rats = test: Oral up/down LD-50 determination, gavage in corn oil; format: in vivo, rat (Wistar)
Method in brief: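 Up/down design in 3 female Wistar rats (206–208 g). Test compound was suspended in corn oil and given by gavage, three times daily to reach the top level. Testing stopped at 5 g kg−1 body weight.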

Endotoxin activity = conditions: 1 mg mL^−1, tested undiluted to 1:512 dilution
[1] = test system: Escherichia coli strain WP2 uvrA; test: Ames test for mutagenic activity; format: cell-based; conditions: reversion of mutations in the tryptophan operon
[2] = Oxygen radical absorbance capacity; conditions: Trolox equivalency
[3] = Metabolic profiling with human liver microsomes; format: in vitro ADME; conditions: incubation with human liver microsomes, MS identification
Method in brief: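 Test compound incubated with human or rat liver microsomes. Products separated by HPLC and identified by electrospray MS and MS:MS, using information-dependent acquisition on the parent ion, enhanced product ion scans, and linear ion trap scanning of trapped fragments.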

[4] = Plasma clearance after intravenous dosing; format: in vivo, rat (Sprague-Dawley)
Method in brief: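 Male Sprague-Dawley rats received 1 mg kg−1 test compound intravenously. Plasma levels were measured by the biodistribution LC-MS:MS method: heparinised, chilled plasma, DTT reduction, then reversed-phase ammonium formate/acetonitrile gradient with ESI MRM detection.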

[5] = test system: rats injected with lethal doses of mercury chloride; test: Survival of young rats after lethal doses of mercury chloride; format: in vivo, rat (Sprague-Dawley)
Method in brief: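 Thirty-six young male Sprague-Dawley rats (225–245 g) were split into three groups of 12. They received HgCl2 sc under the right abdominal skin at 1.0, 2.0 or 14 mg kg−1. Six per group then got test compound sc on the left side 20–25 min later in isotonic 25% DMSO:75% PBS: 528 micromoles for the two lower doses, 880 micromoles for the top dose.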

[6] = Solubility and stability of NBMI and its Hg complex; format: physicochemical
[7] = iv 1 mg kg^−1, individual rats 1-3
[8] = iv 1 mg kg^−1, plasma, individual rats 1-3

Q: With `O=C(NCCS)c1cccc(C(=O)NCCS)c1` [NBMI, N,N′-bis(2-mercaptoethyl)isophthalamide] as the compound, how does the LD-50 (rats; oral gavage in corn oil, female Wistar rats) read?
A: > 5 g kg^−1 body weight

Q: And the “signs of toxicity in LD-50 study” value (rats; up to 5 g NBMI kg^−1 body weight, gavaged 3 times daily)?
A: no death or other signs of toxicity with the exception of some diarrhea

Q: And the endotoxin content (Endotoxin activity)?
A: less than one

Q: And the “mutagenicity, Ames analysis” value [1]?
A: non-mutagenic

Q: And the ORAC score [2]?
A: 199,000 Trolox units 100g^−1

Q: What about the metabolites detected [3] of the same compound?
A: only two NBMI modified structures

Q: And the “clearance relative to liver blood flow of a typical rat (3.3 L hr^−1 kg^−1)” value ([4]; iv 1 mg kg^−1)?
A: approximately 30%

Q: What about the Plasma concentration ([4]; iv 1 mg kg^−1, 0.083 hr, individual rats 1-3) of the same compound?
A: 535 ng/mL and 423 ng/mL

Q: What about the Plasma concentration ([4]; iv 1 mg kg^−1, 0.25 hr, individual rats 1-3) of the same compound?
A: 320 ng/mL and 254 ng/mL

Q: What about the Plasma concentration ([4]; iv 1 mg kg^−1, 0.5 hr, individual rats 1-3) of the same compound?
A: 228 ng/mL and 203 ng/mL

Q: What about the Plasma concentration ([4]; iv 1 mg kg^−1, 1 hr, individual rats 1-3) of the same compound?
A: 155 ng/mL and 124 ng/mL

Q: What about the Plasma concentration ([4]; iv 1 mg kg^−1, 3 hr, individual rats 1-3) of the same compound?
A: 84.1 ng/mL and 63.1 ng/mL

Q: And the Plasma concentration ([4]; iv 1 mg kg^−1, 6 hr, individual rats 1-3)?
A: 32.7 ng/mL and 28.9 ng/mL

Q: What about the Plasma concentration ([4]; iv 1 mg kg^−1, 24 hr, individual rats 1-3) of the same compound?
A: 6.6 ng/mL and 8.84 ng/mL and 3.7 ng/mL

Q: What about the “Co, maximum plasma concentration extrapolated to t=0” value [4, 7] of the same compound?
A: 633 ng/mL and 691 ng/mL and 545 ng/mL

Q: And the “Vss, steady state volume of distribution” value [4, 7]?
A: 7.2 L/kg and 7.3 L/kg

Q: And the “Co, maximum plasma concentration extrapolated to t=0” value ([4]; iv 1 mg kg^−1, mean)?
A: 623 ng/mL

Q: What about the “CL, clearance” value [4, 8] of the same compound?
A: 15.2 mL/min/kg and 21 mL/min/kg

Q: And the “t1/2, half-life” value [4, 8]?
A: 7.28 h and 5.42 h

Q: And the concentration at 24 hr ([4]; male, Sprague-Dawley, rat, plasma, iv, 1 mg kg^−1, Plasma concentration, iv 1 mg kg^−1, 24 hr, mean)?
A: 6.38 ng/mL

Q: And the clearance ([4]; male, Sprague-Dawley, rat, plasma, iv, 1 mg/kg, CL, clearance, iv 1 mg kg^−1, plasma, mean)?
A: 16.8 mL/min/kg

Q: What about the Vd ([4]; male, Sprague-Dawley, rat, plasma, iv, 1 mg/kg, Vss, steady state volume of distribution, iv 1 mg kg^−1, mean) of the same compound?
A: 6.7 L/kg

Q: What about the half-life ([4]; male, Sprague-Dawley, rat, plasma, iv, 1 mg/kg, t1/2, half-life, iv 1 mg kg^−1, plasma, mean) of the same compound?
A: 6.18 h

Q: And the “PERCENT SURVIVAL” value ([5]; HgCl2 1 mg kg^−1 sc, NBMI 528 micromoles (150 mg) kg^−1 sc, 0 hrs)?
A: 100%

Q: What about the “PERCENT SURVIVAL” value ([5]; HgCl2 1 mg kg^−1 sc, NBMI 528 micromoles (150 mg) kg^−1 sc, 6 hrs) of the same compound?
A: 100%

Q: What about the “PERCENT SURVIVAL” value ([5]; HgCl2 1 mg kg^−1 sc, NBMI 528 micromoles (150 mg) kg^−1 sc, 12 hrs) of the same compound?
A: 100%

Q: What about the “PERCENT SURVIVAL” value ([5]; HgCl2 1 mg kg^−1 sc, NBMI 528 micromoles (150 mg) kg^−1 sc, 24 hrs) of the same compound?
A: 100%

Q: What about the “PERCENT SURVIVAL” value ([5]; HgCl2 1 mg kg^−1 sc, NBMI 528 micromoles (150 mg) kg^−1 sc, 48 hrs) of the same compound?
A: 100%

Q: And the “PERCENT SURVIVAL” value ([5]; HgCl2 1 mg kg^−1 sc, NBMI 528 micromoles (150 mg) kg^−1 sc, 72 hrs)?
A: 100%

Q: And the “PERCENT SURVIVAL” value ([5]; HgCl2 2 mg kg^−1 sc, NBMI 528 micromoles (150 mg) kg^−1 sc, 0 hrs)?
A: 100%

Q: What about the “PERCENT SURVIVAL” value ([5]; HgCl2 2 mg kg^−1 sc, NBMI 528 micromoles (150 mg) kg^−1 sc, 6 hrs) of the same compound?
A: 100%

Q: And the “PERCENT SURVIVAL” value ([5]; HgCl2 2 mg kg^−1 sc, NBMI 528 micromoles (150 mg) kg^−1 sc, 12 hrs)?
A: 100%

Q: And the “PERCENT SURVIVAL” value ([5]; HgCl2 2 mg kg^−1 sc, NBMI 528 micromoles (150 mg) kg^−1 sc, 24 hrs)?
A: 100%

Q: And the “PERCENT SURVIVAL” value ([5]; HgCl2 2 mg kg^−1 sc, NBMI 528 micromoles (150 mg) kg^−1 sc, 48 hrs)?
A: 100%

Q: And the “PERCENT SURVIVAL” value ([5]; HgCl2 2 mg kg^−1 sc, NBMI 528 micromoles (150 mg) kg^−1 sc, 72 hrs)?
A: 100%

Q: What about the “PERCENT SURVIVAL” value ([5]; HgCl2 14 mg kg^−1 sc, NBMI 880 micromoles (250 mg) kg^−1 sc, 0 hrs) of the same compound?
A: 100%

Q: What about the “PERCENT SURVIVAL” value ([5]; HgCl2 14 mg kg^−1 sc, NBMI 880 micromoles (250 mg) kg^−1 sc, 6 hrs) of the same compound?
A: 100%

Q: What about the “PERCENT SURVIVAL” value ([5]; HgCl2 14 mg kg^−1 sc, NBMI 880 micromoles (250 mg) kg^−1 sc, 12 hrs) of the same compound?
A: 100%

Q: What about the “PERCENT SURVIVAL” value ([5]; HgCl2 14 mg kg^−1 sc, NBMI 880 micromoles (250 mg) kg^−1 sc, 24 hrs) of the same compound?
A: 100%

Q: And the “PERCENT SURVIVAL” value ([5]; HgCl2 14 mg kg^−1 sc, NBMI 880 micromoles (250 mg) kg^−1 sc, 48 hrs)?
A: 67%

Q: And the “PERCENT SURVIVAL” value ([5]; HgCl2 14 mg kg^−1 sc, NBMI 880 micromoles (250 mg) kg^−1 sc, 72 hrs)?
A: 67%

Q: What about the “condition of the surviving rats on long term observation” value ([5]; surviving 16 rats from all groups observed for three months) of the same compound?
A: No adverse effects were noted

Q: What about the “solubility in 95% ethanol or dimethylsulfoxide (DMSO)” value [6] of the same compound?
A: readily dissolves

Q: And the solubility in water [6]?
A: water insoluble
